Screens as filed in PubChem.
RGS4 inh = human RGS4 inhibition | P49798 | HEK293 M3R/RGS4 inducible, Fluo-4 calcium flux; stronger effect = higher value; triggered by carbachol at its EC20 | B-score at 10 µM | hit rate 0.45% among 310,000 | AID 463165;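 active means B-score, a plate-corrected calcium signal, over three deviations above library mean, with baseline fluorescence within five deviations of library mean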;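 further: RGS4 expression induced by doxycycline in cells with stable M3 receptor; B-score is computed from the integrated fluorescence ratio over baseline after carbachol; higher B-score means a larger calcium signal and so more RGS4 inhibition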
Target sequence (P49798 whole entry, looked up): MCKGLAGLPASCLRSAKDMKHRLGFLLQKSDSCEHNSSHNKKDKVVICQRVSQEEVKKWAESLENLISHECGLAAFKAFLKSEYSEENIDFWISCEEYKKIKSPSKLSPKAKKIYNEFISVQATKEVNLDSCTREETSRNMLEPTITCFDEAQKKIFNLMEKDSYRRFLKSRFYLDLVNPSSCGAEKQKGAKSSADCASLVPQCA
MrgX1 allo act = allosterically activates human MrgX1 receptor signaling. Q96LB2. MrgX1-HEK293, Fluo-4 calcium flux, FDSS; stronger effect = higher value. B-score at 10 µM. hit rate 0.63% among 310,000. AID 588675;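 active means plate-corrected calcium response at least 3 library SD above typical, normal starting fluorescence, not activating the receptor alone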;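 further: compound read alongside a low EC10 to EC30 dose of BAM8-22 agonist; peak minus trough fluorescence over baseline measured at the second addition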
Target sequence (Q96LB2 whole entry, looked up): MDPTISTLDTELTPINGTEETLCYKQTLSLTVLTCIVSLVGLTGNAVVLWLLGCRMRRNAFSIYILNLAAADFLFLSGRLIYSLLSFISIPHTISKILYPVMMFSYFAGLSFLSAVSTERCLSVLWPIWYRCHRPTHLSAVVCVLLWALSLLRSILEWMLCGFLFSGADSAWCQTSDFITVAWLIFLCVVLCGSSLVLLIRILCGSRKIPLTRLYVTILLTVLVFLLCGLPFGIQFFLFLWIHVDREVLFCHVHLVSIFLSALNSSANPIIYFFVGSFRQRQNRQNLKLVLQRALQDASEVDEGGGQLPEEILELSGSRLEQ
RGS4 act = RGS4 potentiation or activation; hit rate 0.92% among 310,000; B-score at 10 µM; HEK293 M3R/inducible RGS4, carbachol calcium flux Fluo4; stronger effect = lower value;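 active means B-score of the integrated calcium signal more than 4 SD below the library mean, with starting fluorescence not abnormally high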;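 further: negative B-score means reduced calcium response which marks RGS4 activation or potentiation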
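Material: Inducible-RGS4 HEK293 cells carrying M3 receptor; also added: carbachol at ECmax as muscarinic agonist stimulus; incubation: compound preincubation 20 min at room temperature before agonist; signal: Fluo4-AM (2 µM) calcium-flux fluorescence, kinetic read; measure: integrated calcium ratio converted to B score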
MrgX1 antag = antagonists of human MrgX1 receptor; Q96LB2; MRGX1-HEK293 calcium flux, Fluo-4, BAM8-22 antagonism; stronger effect = lower value; hit rate 1.3% among 310,000; B-score at 10 µM;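 active means calcium-response B-score plate-corrected more than 3 library SD below zero, starting fluorescence within 5 deviations, no agonist response on first addition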;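 further: peak minus trough fluorescence over baseline after final BAM8-22 challenge near maximal dose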
MrgX1 agonist = activates human MrgX1 receptor signaling. Q96LB2. B-score at 10 µM. MrgX1-HEK293 cells, Fluo-4 calcium fluorescence, agonist mode; stronger effect = higher value. hit rate 0.44% among 310,000;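 active means calcium response B-score plate-corrected fluorescence ratio at least 3 library SD, with starting fluorescence B-score inside 5 SD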
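Material: HEK293 cells stably expressing human MrgX1 receptor | Quantity: 15,000 cells per well | Times: Cells plated overnight, dye loaded 0.5 h 37 °C, 0.5 h room temperature | Measured by: Kinetic Fluo-4 NW fluorescence of intracellular calcium | Control set: Positive and negative controls per plate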
RGS4 block valid = RGS4 inhibitor validation; shares compounds with RGS4 inh; HEK293 M3R/RGS4, carbachol calcium Fluo-4 fluorescence; carbachol added at its EC20; 0 = buffer wells, 100 = carbachol control; hit rate 65% among 1,700; calcium response, % at 10 µM;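 active means duplicate-averaged calcium response above the buffer-only control mean plus 5 SD of those controls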;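 further: integrated fluorescence ratio F max minus min over baseline F0; higher response in RGS4-induced cells means RGS4 inhibition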
RGS4 uninduced = checks RGS4 inhibitor effects in non-induced HEK293 M3R cells. shares compounds with RGS4 inh. carbachol calcium Fluo-4; submaximal (EC20) carbachol stimulus; buffer wells 0%, carbachol control wells 100%. activity (percent), % at 10 µM. hit rate 20% among 1,900. AID 493000; call rule not given here;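 further: RGS4 induction absent so cells express M3R without RGS4; higher means more calcium signal and flags a non-specific hit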
RGS4 inh ctr2 = second RGS4 inhibitor counter-screen in uninduced cells lacking carbachol; shares compounds with RGS4 inh; HEK293 M3R/RGS4 non-induced, Fluo-4 calcium, no carbachol; normalised: buffer wells 0%, carbachol wells 100%; calcium response (agonist-mode artifact), % at 10 µM; hit rate 22% among 1,900; AID 493001;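 active means duplicate-averaged calcium rise in uninduced cells above buffer wells' mean plus 5 SD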
* = called active by the depositor; i = inactive; . = no result given. Hits are enriched below; roughly 3.5% of the tested compounds scored in any of these assays.

SMILES | RGS4 inh | MrgX1 allo act | RGS4 act | MrgX1 antag | MrgX1 agonist | RGS4 block valid | RGS4 uninduced | RGS4 inh ctr2
COc1ccc(N2CCN(C(=O)C3CCC(Cn4c(=S)[nH]c5ccccc5c4=O)CC3)CC2)cc1 (centres undefined) | i | i | i | i | i | . | i | i
COCC(C)n1c(SCc2cc(=O)n3cc(C)ccc3n2)nc2ccccc2c1=O (centres undefined) | i | i | i | i | i | . | . | .
CCCCNC(=S)N(CCCN(C)C)Cc1cc2cc3c(cc2[nH]c1=O)OCO3 | i | i | i | i | i | . | . | .
Cc1cc(Cl)ccc1Nc1ncccc1C(N)=O | 5.3* | i | i | i | i | 12%* | i | i
CCCC1S/C(=N/N=C/c2cccs2)NC1=O (centres undefined) | i | i | i | i | i | . | i | i
S=c1[nH]nc(-c2ccncc2)n1/N=C/C(Cl)=C\c1ccccc1 | 9.8* | i | i | i | i | 20%* | 44%* | i
COC(=O)c1cc(=O)n(CCc2ccc(OC)c(OC)c2)c(=Nc2ccc(F)c(Cl)c2)s1 | 5.4* | i | i | i | i | 13%* | i | 10%*
Cc1cc(N2CCOCC2)ccc1/C=C\[N+](=O)[O-] | 27* | i | i | i | 67* | 98%* | 57%* | 75%*
COc1ccc(CNC(=O)COC(=O)c2ccco2)cc1 | i | i | i | i | i | . | . | .
CC1=NN(c2ccc(Cl)cc2)C(=O)C1C(c1cccc(O)c1)c1c(C)[nH]n(-c2ccc(Cl)cc2)c1=O (centres undefined) | i | i | i | i | i | . | 36%* | i
O=C(CCC1CCCCC1)NNC(=O)c1cnccn1 | 8.4* | i | i | i | i | 18%* | i | i
COc1ccc(NS(=O)(=O)c2cn(C)cn2)cc1 | i | i | i | i | i | . | . | .
CC(=O)N(C1CC(C)C(C#N)(C#N)C1(C#N)C#N)N(C)C (centres undefined) | 28* | i | i | i | i | 62%* | i | 9.0%*
Cc1cccc(OCCNC(=O)CCc2ccccc2)c1 | i | i | i | i | i | . | . | .
CCn1c(C(=O)OC)cc2c1ccn2-c1ccc(F)cc1 | i | i | i | i | i | . | i | i
Cc1nc2ccccc2c(=O)n1-c1cccc(NC(=O)c2cccs2)c1 | i | i | i | i | i | . | . | .
Cc1ccc(CNC(=O)CCCC(=O)c2ccccc2)cc1 | i | i | i | i | i | . | . | .
Cc1ccc([C@@H]2CC=C(C(=O)O)[C@H](c3ccc(F)cc3)N2S(=O)(=O)c2ccc(C)cc2)cc1 | . | i | . | i | i | . | . | .
CNS(=O)(=O)c1cccc(C(=O)OCC(=O)N2CCCC2)c1 | i | i | i | i | i | . | . | .
Cc1cc(NC(=O)c2cnn3c(C(F)F)cc(-c4ccccc4)nc23)no1 | i | i | i | i | i | . | . | .
O=C(NCC1CCCO1)c1sc(=S)n2c1[nH]c(=O)c1ccc(C(=O)N3CCCCC3)cc12 (centres undefined) | i | i | i | i | i | . | . | .
c1ccc(-c2nnsc2-c2ccccc2)cc1 | i | i | i | i | i | . | . | .
Cc1ccc(S(=O)(=O)c2nc(S(C)(=O)=O)sc2N2CCCCC2C)cc1 (centres undefined) | i | i | i | i | i | . | . | .
Cc1cc(OCCn2cc(/C(N)=N/O)c3ccccc32)ccc1Cl | i | i | i | i | i | . | . | .
CCOC(=O)CNC(=O)Cn1cnc2c(oc3ccccc32)c1=O | i | i | i | i | i | . | . | .
SMILES | RGS4 inh | MrgX1 allo act | RGS4 act | MrgX1 antag | MrgX1 agonist | RGS4 block valid | RGS4 uninduced | RGS4 inh ctr2
Cn1c(=O)c2[nH]c(SCC(=O)c3ccc(F)cc3)nc2n(C)c1=O | i | i | i | i | i | . | . | .
Cc1noc(NS(=O)(=O)c2ccc(N/C=C/C(=O)c3ccc(F)cc3)cc2)c1C | i | i | i | i | i | . | i | i
CNc1nnc(-c2ccncc2)s1 | i | i | i | i | i | . | . | .
COc1ccccc1CN1CC(=O)N2CSC[C@H]2C1=O | i | i | i | i | i | . | . | .
Cc1[nH]n(-c2ccccc2)c(=O)c1C(C[N+](=O)[O-])c1ccc(Cl)cc1 (centres undefined) | 10* | i | i | i | 32* | 28%* | i | 11%*
O=C(CSc1nc2scc(-c3ccccc3)c2c(=O)[nH]1)NCCc1ccccc1 | i | i | i | i | i | . | . | .
O=C(Nc1ccccc1C(=O)NCc1cccnc1)c1ccc(Cl)cc1Cl | i | i | i | i | i | . | . | .
CC1CCCN(c2ccc([N+](=O)[O-])cc2C(=O)c2ccccc2)C1 (centres undefined) | i | i | i | i | i | . | . | .
CCN(CC)Cc1c(O)ccc2c(=O)c(-c3ccc(Cl)cc3)coc12 | i | i | i | i | i | . | . | .
CCn1c2ccccc2c2cc(NC(=O)CSc3nnc(-c4cccc(OC)c4)n3N)ccc21 | i | i | i | i | i | . | i | i
CN1C(=O)/C(=C\C=C2/CCCN2C)N(C)C1=S | i | i | i | i | i | . | . | .
O=C(Cc1ccc(Br)c2ccccc12)N/N=C/c1ccccn1 | 5* | i | i | i | i | 62%* | i | i
Cc1ccc2nc(NC(=O)c3cccs3)sc2c1 | . | i | . | i | i | . | . | .
CCCC(=O)C1=C(O)C(C(=O)OC)C(C)(C)CC1=NCCc1ccccc1 (centres undefined) | i | i | i | i | i | . | . | .
Cc1onc(-c2ccccc2)c1C(=O)NNC(=O)c1ccccc1O | i | i | i | i | i | . | . | .
